Active and inactive are the calls of the source. No cut-off for these calls is given here.
What was measured:
[1] = Aggregation property of the compound in NMR buffer at 50 to 250 uM by surface plasmon resonance analysis; format: physicochemical
Outline: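 SPR on a nonfunctionalized gold nanoparticle sensor; samples in NMR buffer with DMSO at 1.25%, injected at 33 μL/min alongside matched DMSO controls (with HSA where present, 25 μM), in duplicate. Surface regenerated only after HSA-containing injections.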

[2] = target: T1, Albumin (Homo sapiens, UniProt P02768); assay: Binding affinity to human serum albumin assessed as inhibition of compound aggregation at 500 uM by dynamic light scattering analysis
T1 sequence (P02768 whole entry): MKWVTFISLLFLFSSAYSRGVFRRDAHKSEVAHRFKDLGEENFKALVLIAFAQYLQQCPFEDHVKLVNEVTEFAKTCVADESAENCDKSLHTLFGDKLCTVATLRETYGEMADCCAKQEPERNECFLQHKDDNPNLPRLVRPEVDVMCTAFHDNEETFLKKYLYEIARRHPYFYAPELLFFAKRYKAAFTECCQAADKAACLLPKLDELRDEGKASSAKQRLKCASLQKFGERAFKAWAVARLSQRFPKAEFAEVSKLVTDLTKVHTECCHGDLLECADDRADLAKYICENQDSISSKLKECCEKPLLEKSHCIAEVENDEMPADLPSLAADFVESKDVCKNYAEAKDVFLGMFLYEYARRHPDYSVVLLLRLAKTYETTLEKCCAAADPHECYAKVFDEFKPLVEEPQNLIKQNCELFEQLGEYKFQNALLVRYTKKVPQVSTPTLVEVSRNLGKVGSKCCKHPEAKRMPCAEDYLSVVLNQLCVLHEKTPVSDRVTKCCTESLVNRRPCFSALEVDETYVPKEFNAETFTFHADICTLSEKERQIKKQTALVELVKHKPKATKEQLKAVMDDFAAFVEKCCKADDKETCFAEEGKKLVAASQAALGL
Outline: (§1)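 Dynamic light scattering in NMR buffer, samples filtered through 0.22 μm and centrifuged 5 min at 13 500 rpm before measurement. Autocorrelation accumulated 150 s at a 173° scattering angle, in replicates of 3–5, with water viscosity used in analysis; intensity or volume size distributions reported.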

[3] = target: T2, Rap guanine nucleotide exchange factor 3 (Homo sapiens, UniProt O95398); assay: Binding affinity to human EPAC1 cAMP binding domain (149 to 318 residues) in presence of human serum albumin by [15N-1H]HSQC spectroscopic analysis; settings: read-out: Kd(app)
T2 sequence (O95398 whole entry): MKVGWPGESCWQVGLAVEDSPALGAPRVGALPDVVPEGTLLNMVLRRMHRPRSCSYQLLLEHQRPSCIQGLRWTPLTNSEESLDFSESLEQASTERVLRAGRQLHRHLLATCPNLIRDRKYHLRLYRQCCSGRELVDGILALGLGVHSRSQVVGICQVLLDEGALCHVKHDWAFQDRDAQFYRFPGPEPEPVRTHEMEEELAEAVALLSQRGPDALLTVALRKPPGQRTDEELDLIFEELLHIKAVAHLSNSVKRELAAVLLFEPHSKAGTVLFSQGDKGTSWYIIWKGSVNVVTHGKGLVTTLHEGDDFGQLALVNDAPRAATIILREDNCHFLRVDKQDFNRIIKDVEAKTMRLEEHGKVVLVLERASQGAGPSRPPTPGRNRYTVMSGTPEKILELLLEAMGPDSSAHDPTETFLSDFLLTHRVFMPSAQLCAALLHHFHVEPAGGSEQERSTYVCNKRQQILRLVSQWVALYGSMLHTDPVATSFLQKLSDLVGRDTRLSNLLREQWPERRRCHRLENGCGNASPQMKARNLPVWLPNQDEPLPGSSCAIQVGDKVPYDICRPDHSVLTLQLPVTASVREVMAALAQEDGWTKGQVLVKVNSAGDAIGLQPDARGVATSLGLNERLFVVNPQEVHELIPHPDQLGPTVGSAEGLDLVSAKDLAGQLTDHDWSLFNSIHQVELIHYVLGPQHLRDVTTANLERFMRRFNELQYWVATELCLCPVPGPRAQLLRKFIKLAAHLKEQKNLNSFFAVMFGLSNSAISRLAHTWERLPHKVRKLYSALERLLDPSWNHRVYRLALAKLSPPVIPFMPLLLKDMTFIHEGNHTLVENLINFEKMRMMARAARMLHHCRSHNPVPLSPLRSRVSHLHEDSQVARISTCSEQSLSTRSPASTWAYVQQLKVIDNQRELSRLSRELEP
Outline: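 100 μM human EPAC1 CBD (149–318) in NMR buffer (Tris pH 7.6) was titrated with inhibitor in the presence of globulin- and fatty-acid-free human serum albumin at stated stoichiometric ratios. Chemical shift differences and peak intensities normalised to ligand-free sample (I/I0, averaged over residues) were tracked. Errors came from propagated signal-to-noise.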

[4] = Aggregation property of the compound assessed as change in chemical shift by 1H-NMR analysis; format: physicochemical
Outline: (§2)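 Line widths, chemical shifts and peak intensities tracked; CAC taken as the concentration where intensities deviate from linear dependence, or, for line width, the minimal concentration that increases peak width.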

[5] = Aggregation property of the compound in NMR buffer assessed as amorphous morphology at 200 uM by uranyl acetate staining-based transmission electron microscopic analysis; format: physicochemical
[6] = target: T1, Albumin; assay: Displacement of [13C]oleic acid from human serum albumin by CH-HSQC spectra analysis
Outline: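 Fatty-acid-free recombinant HSA at 250 μM in sodium phosphate buffer (20 mM NaPO4, pH 7.6, 50 mM NaCl, D2O), 37 °C for 30 min. 13C-oleic acid (100 mM stock in DMSO-d6, warmed to 50 °C for 10 min) added to 1.5 mM, then 2 h at 37 °C. CH-HSQC at 298 K; loss of site-specific cross-peaks A–H scored.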

[7] = target: T1, Albumin; assay: Displacement of ANS from human serum albumin at <150 uM by fluorescence assay
Outline: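 Fluorescence competition: 2.5 μM HSA with 5 or 100 μM ANS, ligand added over a concentration range. Excitation 360 nm; emission read at 460 and 480 nm to check for blue shift. Signal normalized between ANS alone (minimum) and HSA:ANS (maximum).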

[8] = Aggregation property of the compound assessed as change in peak intensity by measuring concentration at which peak intensities deviated from the linear correlation by 1H-NMR analysis; format: physicochemical; outline: as §2
[9] = target: T1, Albumin; assay: Displacement of dansylated phenylalanine from human serum albumin at <150 uM by fluorescence assay
Outline: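 Competition of ligand against 100 μM dansyl-phenylalanine (binds Sudlow sites 1 and 2) bound to 2.5 μM HSA. Excitation 370 nm, emission 480 nm. Fractional saturation modelled with two sites, free HSA assumed negligible; least-squares fit with no further ESI sites, giving maximum apparent dissociation constants.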

[10] = target: T2, Rap guanine nucleotide exchange factor 3; assay: Binding affinity to human EPAC1 cAMP binding domain (149 to 318 residues) by [15N-1H]HSQC spectroscopic analysis
[11] = target: T1, Albumin; assay: Binding affinity to human serum albumin assessed as line broadening at 200 uM by 1D 1H NMR analysis
[12] = Aggregation property of the compound in NMR buffer assessed as aggregate size at 500 uM by dynamic light scattering analysis; format: physicochemical; outline: as §1
[13] = target: T1, Albumin; assay: Displacement of dansylated arginine from human serum albumin at <150 uM by fluorescence assay
Outline: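 Competition of ligand against 100 μM dansyl-arginine (Sudlow site 1, 1:1 stoichiometry) bound to 2.5 μM HSA. Excitation 370 nm, emission 460 nm. Apparent Kd fitted by Wang's method using least squares, assuming no other ligand sites on HSA, so treated as a maximum apparent value.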

[14] = Aggregation property of the compound assessed as shift in peak width by 1H-NMR analysis; format: physicochemical; outline: as §2
[15] = Aggregation property of the compound assessed as change in saturation transfer at 100 uM irradiated at 8.61 ppm by STD NMR spectra analysis; format: physicochemical
Outline: (§3)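 STD NMR, saturation by a train of 40 Gaussian pulses of 50 ms each; selective on-resonance irradiation at the stated ppm (TX at 7.48 ppm), off-resonance at 30 ppm, interleaved and subtracted by phase cycling. 32K points, 16 ppm width centred at 4.7 ppm, 256 scans, 16 dummy scans, 0.1 s recycle delay (~15 min); 3 Hz exponential line broadening.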

[16] = Aggregation property of the compound in NMR buffer assessed as diameter of aggregate at 500 uM by dynamic light scattering analysis; format: physicochemical; outline: as §1
[17] = Binding affinity to Triton-X 100 assessed as change in chemical shift at 150 uM by 1H-NMR spectra analysis
[18] = Binding affinity to Triton-X 100 assessed as peak intensity loss at 150 uM by 1H-NMR spectra analysis
[19] = Binding affinity to Triton-X 100 assessed as line broadening at 150 uM by 1H-NMR spectra analysis
[20] = Binding affinity to Triton-X 100 assessed as compound-complex formation at 500 uM by NOESY spectra analysis
Outline: (§4)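 2D NOESY and ROESY of 100 μM ESI with 0.025% Triton X-100 or 500 μM ESI with 0.05% Triton X-100; 2K × 512 complex points, 12 ppm spectral width centred at 4.7 ppm, intra- and intermolecular cross-peaks mapped.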

[21] = Binding affinity to Triton-X 100 assessed as intra-molecular saturation transfer at 500 uM at 8.61 ppm by STD spectra analysis; outline: as §3
[22] = Binding affinity to Triton-X 100 assessed as intra-molecular cross relaxation at 500 uM by NOESY spectra analysis; outline: as §4
[23] = Binding affinity to Triton-X 100 assessed as peak size of aggregate at 1:1 ratio of Triton-X 100 to compound by dynamic light scattering analysis; outline: as §1
[24] = Binding affinity to Triton-X 100 assessed as inter-molecular cross relaxation at 500 uM by NOESY spectra analysis; outline: as §4
[25] = Binding affinity to Triton-X 100 at 500 uM measured after 14 hrs by NOESY spectra analysis; outline: as §4
[26] = Binding affinity to Triton-X 100 assessed as peak size of aggregate at 1:2 ratio of Triton-X 100 to compound by dynamic light scattering analysis; outline: as §1
[27] = Binding affinity to Triton-X 100 assessed as inter-molecular saturation transfer at 500 uM at 8.61 ppm by STD spectra analysis; outline: as §3
[28] = Binding affinity to Triton-X 100 assessed as change in chemical shift at 100 uM by 1H-NMR spectra analysis
[29] = Binding affinity to Triton-X 100 assessed as line broadening at 150 uM by 1H-NMR analysis

Question: For C[C@@H]1CCc2c(cc(Br)c(F)c2Br)N1C=O [listing 1 of 2 here], which Activity [1] is on record?
Answer: The Activity was “Not Active”.

Question: And the “inhibition (INH)” value [2]?
Answer: Its value is “Active”.

Question: And the Kd [3]?
Answer: The Kd was 757 to 1980 µM.

Question: What about the Activity [4] of the same molecule?
Answer: Its Activity is “Not Active”.

Question: And the Activity [5]?
Answer: The Activity was “Active”.

Question: What about the Activity [6] of the same molecule?
Answer: The Activity was “Active”.

Question: And the Activity [7]?
Answer: Its Activity is “Not Active”.

Question: And the Activity [8]?
Answer: Its Activity is 150 µM.

Question: And the Activity [9]?
Answer: The Activity was “Not Active”.

Question: What about the Kd [10] of the same molecule?
Answer: Its Kd is 124 to 184 µM.

Question: And the Activity [11]?
Answer: Its Activity is “Active”.

Question: And the Activity [12]?
Answer: The Activity was 90 to 600 nm.

Question: And the Activity [13]?
Answer: The Activity was “Not Active”.

Question: And the Activity [14]?
Answer: Its Activity is “Not Active”.

Question: And the Activity [15]?
Answer: The Activity was “Not Active”.

Question: And the Activity [16]?
Answer: Its Activity is 250 nm.

Question: What does the source list for COC(=O)C1=C(C)NC(C)=C(C(=O)OCCN(C)Cc2ccccc2)C1c1cccc([N+](=O)[O-])c1 (stereo not given)?
Answer: Activity [17]: Active; Activity [18]: Active; Activity [19]: Active

Question: For C[C@@H]1CCc2c(cc(Br)c(F)c2Br)N1C=O [listing 2 of 2 here], which Activity [20] is on record?
Answer: The Activity was “Active”.

Question: And the Activity [21]?
Answer: Its Activity is “Active”.

Question: What about the Activity [22] of the same molecule?
Answer: Its Activity is “Active”.

Question: And the Activity [23]?
Answer: Its Activity is 10 nm.

Question: What about the Activity [24] of the same molecule?
Answer: The Activity was “Active”.

Question: And the Activity [25]?
Answer: Its Activity is “inactive”.

Question: What about the Activity [26] of the same molecule?
Answer: The Activity was 70 nm.

Question: What about the Activity [27] of the same molecule?
Answer: The Activity was “Active”.

Question: With C[C@@H]1CCc2c(cc(Br)c(F)c2Br)N1C=O (stereo in doubt; cis) as the molecule, how does the Activity [28] read?
Answer: The Activity was less than 0.34 ppm.

Question: With O=S(=O)(O)c1cccc2cccc(Nc3ccccc3)c12 as the molecule, how does the Activity [17] read?
Answer: Its Activity is “Active”.

Question: And the Activity [19]?
Answer: Its Activity is “Active”.

Question: For C[C@@H]1CCc2c(cc(Br)c(F)c2Br)N1C=O (stereo in doubt; trans), which Activity [28] is on record?
Answer: The Activity was 0.02 ppm.

Question: What does the source list for Clc1ccccc1C(c1ccccc1)(c1ccccc1)n1ccnc1?
Answer: Activity [17]: Active; Activity [18]: Active; Activity [19]: Active

Question: Which Activity [17] does the source give for Nc1nnc(-c2cccc(Cl)c2Cl)c(N)n1 here?
Answer: Its Activity is “inactive”.

Question: What about the Activity [19] of the same molecule?
Answer: Its Activity is “inactive”.

Question: For O=C(O)c1cc(-c2ccc(F)cc2F)ccc1O, which Activity [17] is on record?
Answer: The Activity was “Active”.

Question: And the Activity [19]?
Answer: Its Activity is “Active”.

Question: With O=C(OCc1ccccc1)c1ccccc1 as the molecule, how does the Activity [17] read?
Answer: The Activity was “Active”.

Question: What about the Activity [18] of the same molecule?
Answer: The Activity was “Active”.

Question: And the Activity [19]?
Answer: The Activity was “Active”.

Question: With Clc1ccc(COC(Cn2ccnc2)c2ccc(Cl)cc2Cl)c(Cl)c1 (stereo not given) as the molecule, how does the Activity [17] read?
Answer: The Activity was “Active”.

Question: And the Activity [18]?
Answer: Its Activity is “Active”.

Question: What about the Activity [19] of the same molecule?
Answer: The Activity was “Active”.

Question: What about the Activity [29] of the same molecule?
Answer: Its Activity is “Active”.
